Measured values taken from ChEMBL document CHEMBL1152519, “Synthesis, structural activity-relationships, and biological evaluation of novel amide-based allosteric binding site antagonists in NR1A/NR2B N-methyl-D-aspartate receptors” (Bioorg Med Chem, 2009).

Tests used:
[1] = biological target: Glutamate receptor ionotropic, NMDA 2B (Rattus norvegicus, UniProt Q00960); test: Displacement of [3H]ifenprodil form NR2B receptor in Wistar rat cerebral cortex membrane; format: tissue-based
[2] = biological target: Ionotropic glutamate receptor NMDA 1/2D (Rattus norvegicus) (UniProt P35439+Q62645); test: Antagonist activity at rat recombinant NR1/NR2D receptor expressed in Xenopus laevis oocytes assessed as inhibition of glutamate/glycine-induced current at 3 uM by two electrode voltage clamp method relative to control; format: functional, cell-based; settings: Oocyte
In short: (§1)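 Xenopus oocytes injected with NR1-1a (3–5 ng) plus NR2A, 2B, 2C or 2D cRNA (7–10 ng), kept at 15 °C. Voltage clamp at −40 mV. Responses to 50 μM glutamate + 30 μM glycine with 3 μM compound, as % of response without compound. NR2A oocytes pre-loaded with 50 μM BAPTA-AM. Mean ± SEM, 4–10 oocytes; paired t-test.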

[3] = biological target: Adrenergic receptor alpha-1 (Rattus norvegicus) (UniProt P15823+P23944+P43140); test: Displacement of [3H]prazosin from alpha1 adrenergic receptor in Wistar rat brain membrane at 3 uM; format: cell membranes
In short: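 Wistar rat brain membranes. Percent displacement of 0.25 nM [3H]prazosin by 3 μM compound, run in duplicate.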

[4] = biological target: Glutamate receptor ionotropic, kainate 2 (Rattus norvegicus) (UniProt P42260); test: Antagonist activity at rat recombinant GluR6 expressed in Xenopus laevis oocytes assessed as inhibition of concanavalin A/glutamate-induced current at 3 uM by two electrode voltage clamp method relative to control; format: functional, cell-based; settings: Oocyte
In short: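 Oocytes expressing homomeric GluR6 (5–10 ng cRNA) pretreated 5 min with 10 μM concanavalin-A. Currents evoked by 100 μM glutamate at −40 mV, with or without 3 μM compound, and given as percent of control. Mean ± SEM of 4–10 oocytes; paired t-test.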

[5] = biological target: Glutamate NMDA receptor; Grin1/Grin2c (Rattus norvegicus) (UniProt P35439+Q00961); test: Antagonist activity at rat recombinant NR1/NR2C receptor expressed in Xenopus laevis oocytes assessed as inhibition of glutamate/glycine-induced current at 3 uM by two electrode voltage clamp method relative to control; format: functional, cell-based; settings: Oocyte; in short: as §1
[6] = biological target: Glutamate NMDA receptor; Grin1/Grin2b (Rattus norvegicus) (UniProt P35439+Q00960); test: Antagonist activity at rat recombinant NR1/NR2B receptor expressed in Xenopus laevis oocytes assessed as inhibition of glutamate/glycine-induced current at 3 uM by two electrode voltage clamp method relative to control; format: functional, cell-based; settings: Oocyte; in short: as §1
[7] = biological target: Glutamate NMDA receptor; Grin1/Grin2a (Rattus norvegicus) (UniProt P35439+Q00959); test: Antagonist activity at rat recombinant NR1/NR2A receptor expressed in Xenopus laevis oocytes assessed as inhibition of glutamate/glycine-induced current at 3 uM by two electrode voltage clamp method relative to control; format: functional, cell-based; settings: Oocyte; in short: as §1
hERG (KCNH2) [8] = biological target: T1, hERG (KCNH2) (Homo sapiens, UniProt Q12809); test: Displacement of [3H]astemizole from human recombinant ERG expressed in HEK293 cells at 10 uM; format: cell-based; settings: HEK293 cells expressing human recombinant ERG, probe [3H]astemizole, read-out: Activity
MDCK [9] = test: Apparent permeability from apical to basolateral side of MDR1-expressing MDCK cells at 5 uM after 2 hrs by LC-MS/MS analysis; format: ADME, cell-based, Canis lupus familiaris; settings: dog
In short: (§2)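 MDR1-MDCK monolayers grown 7–11 days on Transwells. Compound at 5 μM in HBSS pH 7.4 (final DMSO ≤1%) added apically (A–B) or basally (B–A). Incubated 2 h at 37 °C; both compartments quantified by LC–MS/MS against a >4-point calibration. Papp given in ×10−6 cm/s; efflux ratio = B–A/A–B. Duplicates.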

MDCK [10] = test: Apparent permeability from basolateral to apical side of MDR1-expressing MDCK cells at 5 uM after 2 hrs by LC-MS/MS analysis; format: ADME, cell-based, Canis lupus familiaris; settings: dog; in short: as §2
[11] = biological target: Glutamate receptor 1 (Rattus norvegicus) (UniProt P19490); test: Antagonist activity at rat recombinant GluR1 expressed in Xenopus laevis oocytes assessed as inhibition of glutamate-induced current at 3 uM by two electrode voltage clamp method relative to control; format: functional, cell-based; settings: Oocyte
In short: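 GluR1 homomers expressed from 5–10 ng cRNA in Xenopus oocytes. Clamped at −40 mV. Currents evoked by 100 μM glutamate with 3 μM compound, expressed as % of control without compound. Mean ± SEM, 4–10 oocytes; paired t-test.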

[12] = biological target: Glutamate NMDA receptor; GRIN1/GRIN2B (Homo sapiens, UniProt Q05586+Q13224); test: Antagonist activity at human recombinant NR1/NR2B receptor expressed in frog oocytes assessed as inhibition of glutamate/glycine-induced current by two electrode voltage clamp method; format: functional, cell-based, Oocyte
In short: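 Human NR1/NR2B cRNA injected into Xenopus oocytes. Two-electrode voltage clamp at −40 mV, 23 °C, 2–7 d after injection. Glutamate/glycine (50–100 μM/30 μM) applied, then with 5–8 compound concentrations. Bath contains 10 μM EDTA; leak-corrected.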

[13] = Selectivity ratio of IC50 for mouse NR1/NR2B receptor D101A mutant to IC50 for wild type rat NR1/NR2B receptor
[14] = biological target: Voltage-gated inwardly rectifying potassium channel KCNH2 (Homo sapiens, UniProt Q12809); test: Displacement of [3H]astemizole from human recombinant ERG expressed in HEK293 cells; format: cell-based
MDCK [15] = test: Efflux ratio of permeability from basolateral to apical over apical to basolateral side in MDR1-expressing MDCK cells at 5 uM after 2 hrs by LC-MS/MS analysis; format: ADME, cell-based, Canis lupus familiaris; settings: dog
hERG (KCNH2) [16] = biological target: T1, hERG (KCNH2); test: Displacement of [3H]astemizole from human recombinant ERG expressed in HEK293 cells at 3 uM; format: cell-based; settings: HEK293 cells expressing human recombinant ERG, probe [3H]astemizole, read-out: Activity
In short: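 Membranes from HEK293 cells expressing human hERG. Ligand 1.5 nM [3H]-astemizole; displacement at a single test-compound concentration, run in duplicate.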

Chain of Glutamate receptor 1 (Rattus norvegicus) (P19490 whole entry): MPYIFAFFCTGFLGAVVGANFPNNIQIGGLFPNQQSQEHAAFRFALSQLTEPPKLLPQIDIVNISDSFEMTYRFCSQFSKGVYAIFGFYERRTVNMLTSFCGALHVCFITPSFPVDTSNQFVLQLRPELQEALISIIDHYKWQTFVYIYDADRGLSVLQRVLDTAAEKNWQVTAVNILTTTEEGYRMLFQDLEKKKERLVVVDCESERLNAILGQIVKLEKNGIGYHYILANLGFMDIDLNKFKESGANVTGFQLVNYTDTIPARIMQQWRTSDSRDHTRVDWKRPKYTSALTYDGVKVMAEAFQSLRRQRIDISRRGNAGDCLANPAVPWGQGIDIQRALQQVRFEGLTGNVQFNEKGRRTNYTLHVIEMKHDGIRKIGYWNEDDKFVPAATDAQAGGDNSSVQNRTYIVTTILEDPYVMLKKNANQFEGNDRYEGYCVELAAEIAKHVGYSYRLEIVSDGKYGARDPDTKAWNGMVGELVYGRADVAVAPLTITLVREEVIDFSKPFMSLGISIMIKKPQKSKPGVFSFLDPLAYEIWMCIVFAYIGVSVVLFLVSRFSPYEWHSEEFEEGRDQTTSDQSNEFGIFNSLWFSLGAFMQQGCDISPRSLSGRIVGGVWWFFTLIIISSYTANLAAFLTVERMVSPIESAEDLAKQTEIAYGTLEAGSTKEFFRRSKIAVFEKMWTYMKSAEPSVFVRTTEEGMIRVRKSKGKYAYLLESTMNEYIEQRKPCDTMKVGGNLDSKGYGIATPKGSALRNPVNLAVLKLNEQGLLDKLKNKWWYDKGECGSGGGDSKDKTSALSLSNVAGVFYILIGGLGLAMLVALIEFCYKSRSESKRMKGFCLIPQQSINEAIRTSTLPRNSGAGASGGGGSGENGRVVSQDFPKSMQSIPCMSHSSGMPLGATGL
Chain of Glutamate NMDA receptor; GRIN1/GRIN2B (Q13224 whole entry, other chains not shown): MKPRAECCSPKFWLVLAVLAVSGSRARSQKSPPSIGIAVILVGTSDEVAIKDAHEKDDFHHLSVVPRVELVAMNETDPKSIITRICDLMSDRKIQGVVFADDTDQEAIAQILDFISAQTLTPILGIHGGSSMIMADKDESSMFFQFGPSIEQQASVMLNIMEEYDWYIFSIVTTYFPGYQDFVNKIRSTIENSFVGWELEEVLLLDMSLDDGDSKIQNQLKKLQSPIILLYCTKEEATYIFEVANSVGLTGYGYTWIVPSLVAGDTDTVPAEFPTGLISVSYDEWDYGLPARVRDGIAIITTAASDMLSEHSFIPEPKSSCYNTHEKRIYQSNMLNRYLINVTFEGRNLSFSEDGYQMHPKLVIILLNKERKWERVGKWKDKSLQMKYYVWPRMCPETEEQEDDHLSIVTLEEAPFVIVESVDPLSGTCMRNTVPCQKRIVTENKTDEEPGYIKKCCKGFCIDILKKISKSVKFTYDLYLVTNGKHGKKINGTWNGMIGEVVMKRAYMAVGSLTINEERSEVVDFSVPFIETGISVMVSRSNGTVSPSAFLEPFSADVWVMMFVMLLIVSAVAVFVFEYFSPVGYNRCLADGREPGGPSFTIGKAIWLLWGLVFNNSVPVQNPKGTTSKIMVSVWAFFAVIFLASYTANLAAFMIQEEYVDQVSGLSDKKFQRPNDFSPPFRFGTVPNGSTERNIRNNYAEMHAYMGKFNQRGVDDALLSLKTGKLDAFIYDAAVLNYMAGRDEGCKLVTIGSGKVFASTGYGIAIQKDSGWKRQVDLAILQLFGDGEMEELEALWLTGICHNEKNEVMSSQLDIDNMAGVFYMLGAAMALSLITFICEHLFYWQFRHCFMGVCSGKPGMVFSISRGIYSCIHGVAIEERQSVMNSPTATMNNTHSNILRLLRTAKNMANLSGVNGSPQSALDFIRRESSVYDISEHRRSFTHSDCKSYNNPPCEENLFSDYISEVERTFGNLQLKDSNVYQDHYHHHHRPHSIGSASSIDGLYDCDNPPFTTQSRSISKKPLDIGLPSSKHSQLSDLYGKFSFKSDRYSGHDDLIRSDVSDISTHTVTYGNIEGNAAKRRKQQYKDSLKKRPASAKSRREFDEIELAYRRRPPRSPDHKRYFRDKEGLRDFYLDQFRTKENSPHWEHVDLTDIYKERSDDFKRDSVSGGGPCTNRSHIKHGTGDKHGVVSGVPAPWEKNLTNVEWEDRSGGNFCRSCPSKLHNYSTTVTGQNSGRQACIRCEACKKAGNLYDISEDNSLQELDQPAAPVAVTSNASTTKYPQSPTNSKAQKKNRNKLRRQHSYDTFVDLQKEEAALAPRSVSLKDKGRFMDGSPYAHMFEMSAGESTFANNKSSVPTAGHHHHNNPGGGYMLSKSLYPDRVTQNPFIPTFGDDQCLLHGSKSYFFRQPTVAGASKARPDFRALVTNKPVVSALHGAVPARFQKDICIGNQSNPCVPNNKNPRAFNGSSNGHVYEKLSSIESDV
Chain of Glutamate receptor ionotropic, kainate 2 (Rattus norvegicus) (P42260 whole entry): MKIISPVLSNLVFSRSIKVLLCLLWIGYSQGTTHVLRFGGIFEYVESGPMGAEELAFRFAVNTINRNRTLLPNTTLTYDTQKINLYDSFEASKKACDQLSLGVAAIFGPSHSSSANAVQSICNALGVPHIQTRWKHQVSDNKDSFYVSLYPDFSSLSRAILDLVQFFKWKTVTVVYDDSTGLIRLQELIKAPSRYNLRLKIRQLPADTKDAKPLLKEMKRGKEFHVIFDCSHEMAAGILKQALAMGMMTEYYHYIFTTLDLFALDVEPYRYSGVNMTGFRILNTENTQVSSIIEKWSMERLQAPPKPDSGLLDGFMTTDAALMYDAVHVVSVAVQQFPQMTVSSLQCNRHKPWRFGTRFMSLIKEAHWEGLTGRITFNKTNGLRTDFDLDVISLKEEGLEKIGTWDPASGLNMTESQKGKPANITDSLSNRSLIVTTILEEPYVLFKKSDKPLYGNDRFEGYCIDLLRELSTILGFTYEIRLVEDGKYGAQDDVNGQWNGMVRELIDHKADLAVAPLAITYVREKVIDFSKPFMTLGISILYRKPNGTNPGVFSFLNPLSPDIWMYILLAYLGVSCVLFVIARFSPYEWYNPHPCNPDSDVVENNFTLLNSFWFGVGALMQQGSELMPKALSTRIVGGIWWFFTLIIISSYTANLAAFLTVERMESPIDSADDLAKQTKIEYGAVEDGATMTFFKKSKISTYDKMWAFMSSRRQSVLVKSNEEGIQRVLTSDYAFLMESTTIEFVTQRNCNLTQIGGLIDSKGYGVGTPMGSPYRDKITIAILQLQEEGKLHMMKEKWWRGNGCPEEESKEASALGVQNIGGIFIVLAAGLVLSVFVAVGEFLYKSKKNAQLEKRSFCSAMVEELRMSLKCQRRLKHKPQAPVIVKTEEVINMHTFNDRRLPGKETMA
Chain of Voltage-gated inwardly rectifying potassium channel KCNH2 (Q12809 whole entry): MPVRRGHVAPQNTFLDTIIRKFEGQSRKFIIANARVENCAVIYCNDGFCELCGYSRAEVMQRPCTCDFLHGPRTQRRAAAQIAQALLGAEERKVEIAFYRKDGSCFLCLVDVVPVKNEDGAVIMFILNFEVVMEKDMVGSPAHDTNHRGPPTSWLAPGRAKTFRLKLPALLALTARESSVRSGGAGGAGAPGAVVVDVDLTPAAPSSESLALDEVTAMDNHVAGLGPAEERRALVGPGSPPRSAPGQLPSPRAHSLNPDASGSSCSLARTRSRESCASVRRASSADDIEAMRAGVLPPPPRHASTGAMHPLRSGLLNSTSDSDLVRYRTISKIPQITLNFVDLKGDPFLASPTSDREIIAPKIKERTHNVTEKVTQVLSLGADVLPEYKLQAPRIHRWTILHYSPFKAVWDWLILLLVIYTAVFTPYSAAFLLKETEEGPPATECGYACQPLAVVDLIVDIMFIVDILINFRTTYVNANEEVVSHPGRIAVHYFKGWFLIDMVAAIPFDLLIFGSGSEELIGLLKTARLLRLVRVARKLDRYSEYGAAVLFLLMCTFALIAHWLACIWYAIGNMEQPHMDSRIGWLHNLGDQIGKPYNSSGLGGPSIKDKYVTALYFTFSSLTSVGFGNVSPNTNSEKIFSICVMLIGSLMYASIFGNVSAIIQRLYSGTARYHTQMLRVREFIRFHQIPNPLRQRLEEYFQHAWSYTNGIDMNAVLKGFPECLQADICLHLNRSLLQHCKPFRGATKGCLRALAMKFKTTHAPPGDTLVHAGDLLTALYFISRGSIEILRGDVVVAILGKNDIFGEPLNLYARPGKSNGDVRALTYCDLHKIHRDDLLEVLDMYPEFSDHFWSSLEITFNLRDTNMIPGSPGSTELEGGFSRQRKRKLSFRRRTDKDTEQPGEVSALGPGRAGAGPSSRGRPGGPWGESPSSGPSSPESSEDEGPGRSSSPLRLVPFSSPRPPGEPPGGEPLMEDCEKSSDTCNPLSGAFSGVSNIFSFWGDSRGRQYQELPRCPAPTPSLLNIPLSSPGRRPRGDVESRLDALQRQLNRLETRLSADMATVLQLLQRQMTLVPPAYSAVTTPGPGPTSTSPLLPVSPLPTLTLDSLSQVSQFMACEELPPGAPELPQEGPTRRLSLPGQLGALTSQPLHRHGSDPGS

Compound | Ki [1] [µM] | % response [2] [%] | Activity [3] [%] | % response [4] [%] | % response [5] [%] | % response [6] [%] | % response [7] [%] | inhibition at 10 µM (hERG (KCNH2) [8]) [%] | Papp (MDCK [9]) [nm/s] | Papp (MDCK [10]) [nm/s] | % response [11] [%] | IC50 [12] [µM] | Ratio IC50 [13] | Ki [14] [µM] | Ratio (MDCK [15]) | inhibition at 3 µM (hERG (KCNH2) [16]) [%]
CS(=O)(=O)Nc1ccc(OCC(=O)N2CCN(c3ccc(Cl)c(Cl)c3)CC2)cc1 | 0.817 | 106 | 90 | 101 | 94 | 18 | 89 | 93 | 47.6 | 424 | 101 | 0.166 | – | – | – | –
CS(=O)(=O)Nc1ccc(OCC(=O)NCCOc2ccc(Cl)c(Cl)c2)cc1 | – | 92 | 11 | 100 | 96 | 21 | 97 | 42 | – | – | 100 | 0.38 | – | – | – | –
CS(=O)(=O)Nc1ccc(CCC(=O)NNC(=O)c2ccc(Cl)c(Cl)c2)cc1 | – | 96 | – | 97 | 97 | 21 | 102 | – | – | – | 100 | 0.521 | – | – | – | –
CS(=O)(=O)Nc1ccc(OCC(=O)NCCCc2ccc(Cl)c(Cl)c2)cc1 | – | 79 | – | 102 | 96 | 15 | 99 | < 1 | – | – | 100 | 0.064 | – | – | – | –
CS(=O)(=O)Nc1ccc(CCC(=O)NCCCNc2ccc(Cl)c(Cl)c2)cc1 | – | 96 | 19 | 98 | 90 | 12 | 96 | 83 | – | – | 100 | 0.75 | – | – | – | –
CS(=O)(=O)Nc1ccc(CCC(=O)N2CCN(c3ccc(Cl)c(Cl)c3)CC2)cc1 | – | 97 | – | 101 | 100 | 48 | 103 | – | – | – | 104 | 3.6 | – | – | – | –
CS(=O)(=O)Nc1ccc(CCCC(=O)NCCc2ccc(Cl)c(Cl)c2)cc1 | – | 89 | – | 100 | 102 | 62 | 99 | – | – | – | 102 | 1.86 | – | – | – | –
CS(=O)(=O)Nc1ccc(CCC(=O)NNC(=O)Nc2ccc(Cl)c(Cl)c2)cc1 | – | 91 | 5 | 99 | 96 | 6 | 101 | 3 | – | – | 100 | 0.028 | 51 | – | – | –
CS(=O)(=O)Nc1ccc(CCCNCCNc2ccc(Cl)c(Cl)c2)cc1 | – | 91 | 52 | 99 | 104 | 21 | 89 | > 98 | – | – | 102 | 0.019 | – | 0.014 | – | –
CS(=O)(=O)Nc1ccc(CCC(=O)NN2C(=O)c3cc(Cl)c(Cl)cc3C2=O)cc1 | – | 93 | – | 100 | 102 | 90 | 101 | – | – | – | 98 | 41.8 | – | – | – | –
CS(=O)(=O)Nc1ccc(OCC(=O)NC/C=C/c2ccc(Cl)c(Cl)c2)cc1 | – | 97 | 22 | 94 | 95 | 14 | 100 | 74 | – | – | 101 | 0.072 | – | – | – | –
CS(=O)(=O)Nc1ccc(CCCN2CCN(c3ccc(Cl)c(Cl)c3)C2=O)cc1 | – | 91 | – | 99 | 97 | 17 | 96 | 81 | – | – | 100 | 0.637 | – | – | – | –
CS(=O)(=O)Nc1ccc(OCC(=O)NCCSc2ccc(Cl)c(Cl)c2)cc1 | – | 96 | 5 | 94 | 95 | 21 | 96 | 75 | – | – | 101 | 0.362 | – | – | – | –
CS(=O)(=O)Nc1ccc(OCCN2CCN(c3ccc(Cl)c(Cl)c3)C2=O)cc1 | 0.3 | 98 | 23 | 103 | 98 | 20 | 105 | 71 | 129 | 402 | 98 | 0.73 | – | – | 3.1 | –
CS(=O)(=O)Nc1ccc(CCC(=O)NC/C=C/c2ccc(Cl)c(Cl)c2)cc1 | – | 88 | 16 | 100 | 95 | 18 | 99 | – | – | – | 104 | 0.05 | – | 3 | – | 47
CS(=O)(=O)Nc1ccc(CCC(=O)NNCCc2ccc(Cl)c(Cl)c2)cc1 | – | 95 | – | 98 | 97 | 44 | 106 | – | – | – | 100 | 4.81 | – | – | – | –
CS(=O)(=O)Nc1ccc(OCC(=O)NCCCNc2ccc(Cl)c(Cl)c2)cc1 | – | 100 | – | 90 | 97 | 12 | 106 | – | – | – | 103 | 0.193 | – | – | – | –
CS(=O)(=O)Nc1ccc(CCC(=O)NNC(=S)Nc2ccc(Cl)c(Cl)c2)cc1 | – | 92 | – | 96 | 94 | 12 | 104 | 13 | – | – | 100 | 0.27 | – | – | – | –
CS(=O)(=O)Nc1ccc(OCCNCC(=O)Nc2ccc(Cl)c(Cl)c2)cc1 | – | 95 | 21 | 98 | 94 | 21 | 108 | 67 | – | – | 97 | 1.11 | – | – | – | –
CS(=O)(=O)Nc1ccc(OCCNCCNc2ccc(Cl)c(Cl)c2)cc1 | – | 100 | 49 | 98 | 100 | 17 | 91 | 97 | – | – | 101 | 0.039 | – | 0.3 | – | –
CS(=O)(=O)Nc1ccc(CCC(=O)NCCNc2ccc(Cl)c(Cl)c2)cc1 | – | 84 | 1 | 98 | – | 14 | 99 | – | – | – | – | 0.065 | – | – | – | –
